Data: ChEMBL document CHEMBL1765053, “Synthetic mimics of antimicrobial peptides from triaryl scaffolds” (J Med Chem, 2011)
≈ marks a conversion by molar mass, not a printed value.

How the values were obtained:
[1] = Toxicity in human RBC assessed as hemolysis after 1 hr; format: cell-based, Erythrocyte; settings: human red blood cells (RBC)
Summary of the method: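 RBCs spun down from human whole blood and diluted in TBS to a 0.22% stock suspension. Serial 1:2 dilutions of compound in water added, highest final 1000 μg/mL. Shaken 1 h at 37 °C, then centrifuged 3000 rpm for 5 min. Supernatant diluted into water and released hemoglobin quantified. HC50 is the lowest concentration lysing 50% of RBCs.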

Escherichia coli = assay: Antibacterial activity against Escherichia coli ATCC 25922 after 18 hrs by microbroth dilution method; format: functional; settings: ATCC 25922, 18 h
Summary of the method: (§1)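 Hancock modification of CLSI broth microdilution, adjusted to limit compound adsorption to surfaces and precipitation. Bacteria grown overnight in Mueller-Hinton broth at 37 °C. Compounds tested as di-TFA salts or diamine, from DMSO/Hancock solution (0.01% acetic acid, 0.2% BSA) 2-fold stocks diluted 10-fold into culture. Final 100 to 0.05 μg/mL, duplicate. Growth read as OD600 after 18 h at 37 °C. MIC taken as >90% growth inhibition.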

Klebsiella pneumoniae = assay: Antibacterial activity against Klebsiella pneumoniae ATCC 13883 after 18 hrs by microbroth dilution method; format: functional; settings: ATCC 13883, 18 h; summary of the method: as §1
Staphylococcus aureus = assay: Antibacterial activity against Staphylococcus aureus ATCC 27660 after 18 hrs by microbroth dilution method; format: functional; settings: ATCC 27660, 18 h; summary of the method: as §1

| Compound | MIC (Escherichia coli) | MIC (Klebsiella pneumoniae) | MIC (Staphylococcus aureus) | HC50 at 1 h [1] |
| --- | --- | --- | --- | --- |
| CC(C)(C)c1ccc(NC(=O)CCN)c(-c2ccc(-c3cc(C(C)(C)C)ccc3NC(=O)CCN)nn2)c1.O=C(O)C(F)(F)F.O=C(O)C(F)(F)F | 50 µg/mL | 100 µg/mL | 12.5 µg/mL | 82.5 µg/mL |
| CC(C)(C)c1ccc(NC(=O)CCN)c(-c2ccc(-c3cc(C(C)(C)C)ccc3NC(=O)CCN)cc2)c1.O=C(O)C(F)(F)F.O=C(O)C(F)(F)F | 6.25 µg/mL | 12.5 µg/mL | 3.13 µg/mL | 6.46 µg/mL |
| NCCC(=O)Nc1ccc(C(F)(F)F)cc1-c1ccc(-c2cc(C(F)(F)F)ccc2NC(=O)CCN)nn1.O=C(O)C(F)(F)F.O=C(O)C(F)(F)F | 50 µg/mL | 50 µg/mL | 25 µg/mL | 191 µg/mL |
| NCCC(=O)Nc1ccccc1-c1ccc(-c2ccccc2NC(=O)CCN)nn1.O=C(O)C(F)(F)F.O=C(O)C(F)(F)F | 50 µg/mL | > 50 µg/mL | 50 µg/mL | > 1000 µg/mL |
| NCCC(=O)Nc1ccc(C(F)(F)F)cc1-c1ccc(-c2cc(C(F)(F)F)ccc2NC(=O)CCN)cc1.O=C(O)C(F)(F)F.O=C(O)C(F)(F)F | 12.5 µg/mL | 25 µg/mL | 3.13 µg/mL | 36.5 µg/mL |
| CC(C)(C)c1ccc(NC(=O)CCCCN)c(-c2ccc(-c3cc(C(C)(C)C)ccc3NC(=O)CCCCN)nn2)c1 | 25 µg/mL (≈ 43.6 µM) | 25 µg/mL (≈ 43.6 µM) | 12.5 µg/mL (≈ 21.8 µM) | – |
| H-GIGKFLKKAKKFGKAFVKILKK-NH2 [PEXIGANAN] | 16 µg/mL | – | 8 µg/mL | 120 µg/mL |

Continued, in another order:

| MIC (Escherichia coli) | MIC (Klebsiella pneumoniae) | MIC (Staphylococcus aureus) | Compound | HC50 at 1 h [1] |
| --- | --- | --- | --- | --- |
| 12.5 µg/mL | 25 µg/mL | 12.5 µg/mL | CC(C)(C)c1ccc(NC(=O)CCN)c(-c2ccc(-c3cc(C(C)(C)C)ccc3NC(=O)CCN)nc2)c1.O=C(O)C(F)(F)F.O=C(O)C(F)(F)F | 39 µg/mL |
| 50 µg/mL | > 100 µg/mL | 25 µg/mL | NCCC(=O)Nc1ccc(C(F)(F)F)cc1-c1ccc(-c2cc(C(F)(F)F)ccc2NC(=O)CCN)nc1.O=C(O)C(F)(F)F.O=C(O)C(F)(F)F | 356 µg/mL |
| 6.25 µg/mL | 12.5 µg/mL | 3.13 µg/mL | CC(C)(C)c1ccc(NC(=O)CCCCN)c(-c2ccc(-c3cc(C(C)(C)C)ccc3NC(=O)CCCCN)cc2)c1.O=C(O)C(F)(F)F.O=C(O)C(F)(F)F | 34.5 µg/mL |
| 6.25 µg/mL | 12.5 µg/mL | 0.78 µg/mL | CC(C)(C)c1ccc(NC(=O)CCCCNC(=N)N)c(-c2ccc(-c3cc(C(C)(C)C)ccc3NC(=O)CCCCNC(=N)N)cc2)c1.O=C(O)C(F)(F)F.O=C(O)C(F)(F)F | 12.8 µg/mL |
